# Measured values: article PMC3086141 (Circulation. Cardiovascular interventions, 2011)
# Columns and labels:
# [1] = Quantification of bivalirudin concentration in plasma of PCI patients; format: in vivo; settings: both, human, iv, Residual plasma drug levels two hours after discontinuation of infusion, 2 h POST, LC/MS/MS
# How it was run: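 Test compound given to 22 PCI patients as an IV bolus followed by continuous infusion. Plasma sampled at baseline, about 5 min post-bolus, 30 min into infusion (or at PCI end if earlier), and 5 min, 15 min and 2 h after infusion stopped. Levels measured by LC/MS/MS with a […] detection threshold. Data given as mean ± SD.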
# [2] = PCI patients; bolus of 1.0 mg/kg followed by infusion of 2.5 mg/kg/h; cited from earlier work
compound,measurement,setting,value
CC[C@H](C)[C@H](NC(=O)[C@H](CCC(=O)O)NC(=O)[C@H](CCC(=O)O)NC(=O)[C@H](Cc1ccccc1)NC(=O)[C@H](CC(=O)O)NC(=O)CNC(=O)[C@H](CC(N)=O)NC(=O)CNC(=O)CNC(=O)CNC(=O)CNC(=O)[C@@H]1CCCN1C(=O)[C@H](CCCNC(=N)N)NC(=O)[C@@H]1CCCN1C(=O)[C@H](N)Cc1ccccc1)C(=O)N1CCC[C@H]1C(=O)N[C@@H](CCC(=O)O)C(=O)N[C@@H](CCC(=O)O)C(=O)N[C@@H](Cc1ccc(O)cc1)C(=O)N[C@@H](CC(C)C)C(=O)O [bivalirudin],level at time molar,[1],200 nM
same,"Mean steady-state bivalirudin plasma levels, original dosage",[2],5.6 µM
same,"Terminal half-life, original dosage",[2],25 min
